Here are results for 3 substances from PMC3003407 (The Journal of Biological Chemistry, 2010).

As a reminder, the Kd is a measure of binding affinity in units of concentration.

Assay [1] has as its target human plasma fibronectin (human). Kind of assay: ELISA. (In general: An ELISA detects its analyte on a solid surface through an enzyme-linked reagent.)
The target of a further assay is FN (Homo sapiens, UniProt P02751). Nature of the assay: Competition of 0.3 nM b-FUD binding to adsorbed FN. The conditions noted are these: 1000 nM competitor. In outline: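 Wells coated overnight at 4 °C with 10 μg/ml (40 nM) FN, then blocked with 5% BSA in TBST. 0.3 nM biotinylated FUD was added together with competitor in TBST plus 0.1% BSA for 2 h. Detection used alkaline phosphatase–streptavidin (1:20,000, 1 h), 4-nitrophenyl phosphate (1 mg/ml, TBS pH 9.0) and A405. Triplicates, background-subtracted, expressed relative to b-FUD alone.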

Assay [2] deals with recombinant human N-terminal 70-kDa fibrin- and gelatin-binding fragment of fibronectin (N-9FNI, residues 32-608) (human) (UniProt P02751). Nature of the assay: ITC.

In turn, “FUD i29/30 (single alanine inserted between Ile-29 and Asp-30) (domain or fragment)” registered a percent competition at 10 μM in assay [1] of 20%.
On to “N-^5FNI: Recombinant FN fibrin-binding fragment, residues 32–290”, for which the “competition with b-FUD for binding to FN” value in the assay with FN is reported as “minor degree”.
Regarding “functional upstream domain (FUD) of Streptococcus pyogenes F1 adhesin, recombinant, 56 residues with tails (domain or fragment)”, the Kd in assay [2] was determined as 5.2 nM.
